ChEMBL document CHEMBL3112583, “Modular construction of quaternary hemiaminal-based inhibitor candidates and their in cellulo assessment with HIV-1 protease” (Bioorg Med Chem, 2013)
pKi: −log10 of the molar value. Calls of active or inactive are those of the source. The calls are words filed in the database; no cut-off is given here.

Key:
MDR1 (ABCB1, P-gp) [1] = target: T1, MDR1 (ABCB1, P-gp) (Homo sapiens, UniProt P08183); assay: Inhibition of MDR1 (unknown origin) expressed in mouse NIH/3T3 cells assessed as inhibition of mitoxatrone efflux at 2 uM after 1 hr by FACS analysis; type: cell-based; settings: NIH/3T3 cells expressing MDR1, probe mitoxantrone (printed: mitoxatrone)
HEK293 [2] = assay: Cytotoxicity against human HEK293 cells expressing BCRP assessed as cell survival after 72 hrs by MTT assay; type: ADME, cell-based; settings: hek293, 72 h
Procedure, shortened: (§1)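 HEK293 cells stably transfected with BCRP, or with empty vector (HEK293-pcDNA3) as parental control, kept in high-glucose DMEM with 10% FBS, 1% penicillin/streptomycin and 0.75 mg/mL G418, at 37 °C in humidified 5% CO₂. Cells were exposed for 72 h to increasing compound concentrations, and survival was read by MTT colorimetric assay. IC50 is the mean ± sd of at least three independent experiments.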

[3] = Cytotoxicity against mouse NIH/3T3 cells assessed as cell survival after 72 hrs by MTT assay; type: cell-based, NIH3T3
HEK293 [4] = assay: Cytotoxicity against human HEK293 cells assessed as cell survival after 72 hrs by MTT assay; type: cell-based; settings: hek293, 72 h; procedure, shortened: as §1
[5] = (§2) Cytotoxicity against mouse NIH/3T3 cells expressing pgp assessed as cell survival after 72 hrs by MTT assay; type: ADME, cell-based, NIH3T3; settings: NIH/3T3 cells expressing P-gp
Protease [6] = target: T2, Protease (Human immunodeficiency virus 1, UniProt Q9YQ12); assay: Inhibition of HIV-1 recombinant protease using DABCYL-GABA-Ser-Asn-Tyr-Pro-Ile-Val-Gln-EDANS as substrate incubated for 30 mins prior to substrate addition by Lineweaver-Burk plot analysis
[7] = Cytotoxicity against mouse NIH/3T3 cells expressing pgp assessed as cell survival at >30 to 50 uM after 72 hrs by MTT assay; type: ADME, cell-based, NIH3T3; settings: NIH/3T3 cells expressing P-gp
[8] = Cytotoxicity against human HEK293 cells assessed as cell survival after 72 hrs by MTT assay
[9] = Cytotoxicity against human HEK293 cells expressing BCRP assessed as cell survival after 72 hrs by MTT assay
Protease [10] = target: T2, Protease; assay: Inhibition of HIV-1 recombinant protease using DABCYL-GABA-Ser-Asn-Tyr-Pro-Ile-Val-Gln-EDANS as substrate incubated for 30 mins prior to substrate addition by Hanes plot analysis
[11] = Cytotoxicity against mouse NIH/3T3 cells assessed as cell survival after 72 hrs by MTT assay
BCRP (ABCG2) [12] = target: T3, BCRP (ABCG2) (Homo sapiens, UniProt Q9UNQ0); assay: Inhibition of BCRP (unknown origin) expressed in mouse NIH/3T3 cells assessed as inhibition of mitoxatrone efflux at 2 uM after 1 hr by FACS analysis; type: cell-based, NIH3T3; settings: NIH/3T3 cells expressing BCRP, probe mitoxantrone (printed: mitoxatrone)
T3 sequence (Q9UNQ0 whole entry): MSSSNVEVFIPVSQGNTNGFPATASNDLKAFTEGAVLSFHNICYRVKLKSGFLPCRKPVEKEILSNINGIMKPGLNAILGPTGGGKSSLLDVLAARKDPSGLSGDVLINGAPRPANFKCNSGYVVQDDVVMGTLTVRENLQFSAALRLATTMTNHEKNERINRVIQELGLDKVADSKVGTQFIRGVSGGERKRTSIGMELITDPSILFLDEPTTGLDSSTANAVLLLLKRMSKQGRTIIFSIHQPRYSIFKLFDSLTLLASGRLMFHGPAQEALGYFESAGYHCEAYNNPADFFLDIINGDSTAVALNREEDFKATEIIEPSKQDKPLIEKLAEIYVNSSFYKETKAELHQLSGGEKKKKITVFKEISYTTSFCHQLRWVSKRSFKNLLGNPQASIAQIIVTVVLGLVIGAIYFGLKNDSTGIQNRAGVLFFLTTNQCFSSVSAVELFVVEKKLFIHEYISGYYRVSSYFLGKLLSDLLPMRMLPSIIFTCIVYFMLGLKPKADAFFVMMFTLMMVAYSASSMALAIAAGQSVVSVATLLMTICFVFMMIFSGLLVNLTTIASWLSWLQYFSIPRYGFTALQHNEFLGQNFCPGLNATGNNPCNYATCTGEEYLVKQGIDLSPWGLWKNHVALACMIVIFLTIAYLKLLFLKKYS

[13] = target: Protease (Human immunodeficiency virus 1) (UniProt Q9YQ12); assay: Inhibition of HIV-1 protease in human T cells assessed as increase in eGFP expression at >20 uM after 24 hrs by flow cytometry; type: cell-based; settings: T-cell
Procedure, shortened: (§3)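 SupT1 T cells carry an HIV-1 protease–Gal4 fusion under a tetracycline-inducible promoter and a Gal4-responsive eGFP reporter. They were kept in RPMI 1640 with 10% FBS and 1% penicillin/streptomycin at 37 °C in 5% CO₂. Cells were grown 24 h with 1–100 µM compound, with indinavir (0.0001–10 µM) as reference, then induced with […] doxycycline. eGFP was read 48 h later by flow cytometry (ex 488/em 530 nm).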

BCRP (ABCG2) [14] = target: T3, BCRP (ABCG2); assay: Inhibition of BCRP (unknown origin) expressed in mouse NIH/3T3 cells assessed as inhibition of mitoxatrone efflux at 10 uM after 1 hr by FACS analysis; type: cell-based, NIH3T3; settings: NIH/3T3 cells expressing BCRP, probe mitoxantrone (printed: mitoxatrone)
Protease [15] = target: T2, Protease; assay: Inhibition of HIV-1 recombinant protease using DABCYL-GABA-Ser-Asn-Tyr-Pro-Ile-Val-Gln-EDANS as substrate incubated for 30 mins prior to substrate addition by Dixon plot analysis
MDR1 (ABCB1, P-gp) [16] = target: T1, MDR1 (ABCB1, P-gp); assay: Inhibition of MDR1 (unknown origin) expressed in mouse NIH/3T3 cells assessed as inhibition of mitoxatrone efflux at 10 uM after 1 hr by FACS analysis; type: cell-based, NIH3T3; settings: NIH/3T3 cells expressing MDR1, probe mitoxantrone (printed: mitoxatrone)
[17] = target: Protease (Human immunodeficiency virus 1) (UniProt Q9YQ12); assay: Inhibition of HIV-1 protease in human T cells assessed as increase in eGFP expression at 1 to 100 uM after 24 hrs by flow cytometry; type: cell-based; settings: T-cell; procedure, shortened: as §3
[18] = target: Protease (Human immunodeficiency virus 1) (UniProt Q9YQ12); assay: Inhibition of HIV-1 protease in human T cells assessed as increase in eGFP expression at 0.1 uM after 24 hrs by flow cytometry; type: cell-based; settings: T-cell
NIH3T3 = assay: as §2; type: ADME, cell-based; settings: nih3t3, 72 h
[19] = Cytotoxicity against human HEK293 cells assessed as cell survival after 72 hrs by MTT assay; remark: listed apart in the source
[20] = Cytotoxicity against mouse NIH/3T3 cells expressing pgp assessed as cell survival after 72 hrs by MTT assay; settings: NIH/3T3 cells expressing P-gp
[21] = Cytotoxicity against human HEK293 cells expressing BCRP assessed as cell survival after 72 hrs by MTT assay; remark: listed apart in the source
[22] = Cytotoxicity against mouse NIH/3T3 cells assessed as cell survival after 72 hrs by MTT assay; remark: listed apart in the source

Sequence of Protease (Human immunodeficiency virus 1) (Q9YQ12 as listed by the source): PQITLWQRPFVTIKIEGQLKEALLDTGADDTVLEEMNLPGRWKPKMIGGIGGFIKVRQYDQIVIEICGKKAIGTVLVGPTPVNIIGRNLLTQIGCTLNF
T2 sequence (Q9YQ12 whole entry): as the sequence (Q9YQ12 as listed by the source) above
T1 sequence (P08183 whole entry): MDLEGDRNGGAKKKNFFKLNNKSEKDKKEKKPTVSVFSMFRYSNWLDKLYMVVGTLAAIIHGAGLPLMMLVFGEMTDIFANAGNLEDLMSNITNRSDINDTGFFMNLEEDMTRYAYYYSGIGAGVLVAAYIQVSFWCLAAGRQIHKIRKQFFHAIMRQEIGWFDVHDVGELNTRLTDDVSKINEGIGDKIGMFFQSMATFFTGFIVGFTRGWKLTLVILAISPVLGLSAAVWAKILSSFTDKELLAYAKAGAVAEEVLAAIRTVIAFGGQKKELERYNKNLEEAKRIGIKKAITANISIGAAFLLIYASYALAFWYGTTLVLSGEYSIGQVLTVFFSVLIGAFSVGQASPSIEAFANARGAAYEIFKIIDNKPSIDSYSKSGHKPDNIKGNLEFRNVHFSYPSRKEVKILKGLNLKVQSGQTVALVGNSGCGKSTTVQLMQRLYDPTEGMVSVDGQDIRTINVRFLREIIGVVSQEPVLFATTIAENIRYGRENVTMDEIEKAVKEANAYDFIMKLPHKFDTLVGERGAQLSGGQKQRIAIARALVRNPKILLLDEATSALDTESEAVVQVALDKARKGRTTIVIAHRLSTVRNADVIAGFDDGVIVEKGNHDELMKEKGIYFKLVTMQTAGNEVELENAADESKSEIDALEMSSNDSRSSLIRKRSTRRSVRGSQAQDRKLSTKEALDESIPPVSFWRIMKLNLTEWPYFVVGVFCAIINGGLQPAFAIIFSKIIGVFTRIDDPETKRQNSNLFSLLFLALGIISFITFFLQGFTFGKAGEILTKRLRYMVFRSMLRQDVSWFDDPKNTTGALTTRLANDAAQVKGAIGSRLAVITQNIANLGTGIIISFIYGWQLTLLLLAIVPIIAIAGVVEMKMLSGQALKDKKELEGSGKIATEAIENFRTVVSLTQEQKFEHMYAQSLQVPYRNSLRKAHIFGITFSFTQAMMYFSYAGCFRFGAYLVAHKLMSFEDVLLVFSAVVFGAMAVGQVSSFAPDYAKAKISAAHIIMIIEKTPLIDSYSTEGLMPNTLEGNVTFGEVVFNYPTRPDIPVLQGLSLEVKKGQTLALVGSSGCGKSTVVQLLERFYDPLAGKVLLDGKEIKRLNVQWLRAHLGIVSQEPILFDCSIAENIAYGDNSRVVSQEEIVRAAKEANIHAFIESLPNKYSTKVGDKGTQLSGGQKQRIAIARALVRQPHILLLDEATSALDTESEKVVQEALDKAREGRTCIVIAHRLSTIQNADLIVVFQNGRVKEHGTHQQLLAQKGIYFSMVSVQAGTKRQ

| Structure (SMILES) | inhibition at 1 h, 2 µM (MDR1 (ABCB1, P-gp) [1]) [%] | pKi (Protease [6]) | IC50 at 72 h [7] [µM] | IC50 at 72 h [8] [µM] | IC50 at 72 h [9] [µM] | pKi (Protease [10]) | IC50 at 72 h [11] [µM] | inhibition at 1 h, 2 µM (BCRP (ABCG2) [12]) [%] | inhibition [13] | inhibition at 1 h, 10 µM (BCRP (ABCG2) [14]) [%] | pKi (Protease [15]) | inhibition at 1 h, 10 µM (MDR1 (ABCB1, P-gp) [16]) [%] | inhibition [17] | further results |
| --- | --- | --- | --- | --- | --- | --- | --- | --- | --- | --- | --- | --- | --- | --- |
| COc1cc2c(cc1OC)CN(CCc1ccc(NC(=O)c3cccc4c(=O)c5cccc(OC)c5[nH]c34)cc1)CC2 | 110 |  |  |  |  |  |  |  |  |  |  |  |  |  |
| CC(C)(C)NC(=O)[C@@H]1C[C@@H]2CCCC[C@@H]2CN1C[C@@H](O)[C@H](Cc1ccccc1)NC(=O)[C@H](CC(N)=O)NC(=O)c1ccc2ccccc2n1 |  |  |  |  |  |  |  |  |  |  |  |  |  | Activity (HEK293 [2]): Not Active; IC50 at 72 h [3]: 37 µM; Activity (HEK293 [4]): Not Active; IC50 at 72 h [5]: 49 µM |
| O=C[C@H](Cc1ccccc1)NC(=O)N(Cc1cccc(O)c1)N1CCCCC1 | 4.6 | 3.57 | 43.5 | 35.3 | 23.1 | 3.62 | 42.1 | 2.5 | Active | 8.4 | 3.84 | 4.8 |  |  |
| O=C[C@H](Cc1ccc(O)cc1)NC(=O)N(Cc1ccccc1)N1CCCCC1 | 1.1 | 3.40 | 71.2 | 52.4 | 47.9 | 3.47 | 58.6 | 0.9 |  | 2.5 | 3.51 | 3 | inactive |  |
| CN(C)N(Cc1ccccc1)C(=O)N[C@H](C=O)Cc1ccccc1 | 2.3 | 3.28 | 100 | 56.3 | 57.2 | 3.39 | 68.8 | 0.2 |  | 8.1 | 3.31 | 8.1 | inactive |  |
| CC(C)(C)NC(=O)[C@@H]1CN(Cc2cccnc2)CCN1C[C@@H](O)C[C@@H](Cc1ccccc1)C(=O)N[C@H]1c2ccccc2C[C@H]1O |  |  |  |  |  |  |  |  |  |  |  |  |  | inhibition [18]: Active |
| COc1cccc(CN(C(=O)N[C@H](C=O)Cc2ccccc2)N2CCCCC2)c1 | 7.7 | 3.49 | 46.8 | 42.6 | 37.2 | 3.39 | 39.4 | 0.9 | Active | 8.1 | 3.48 | 22.7 |  |  |
| O=C[C@H](Cc1ccccc1)NC(=O)N(Cc1ccccc1)N1CCCCC1 | 5.5 | 3.76 | 48.6 | 37.6 | 34.8 | 3.59 | 42.6 | 0.2 | Active | 0.3 | 3.53 | 6.4 |  |  |
| O=C[C@H](Cc1ccccc1)NC(=O)N(Cc1ccccc1)N1CCOCC1 | 7.1 | 3.50 |  |  |  | 3.44 |  | 0.2 |  | 3.3 | 3.00 | 11.5 | inactive | Activity (HEK293 [2]): Not Active; IC50 at 72 h [3]: 79.8 µM; Activity (HEK293 [4]): Not Active; Activity (NIH3T3): Not Active |
| O=C[C@H](Cc1ccccc1)N(Cc1ccccc1)C(=O)N(Cc1ccccc1)N1CCCCC1 | 1.8 | 3.33 |  |  |  | 2.95 |  | 1.8 |  | 8.8 | 3.00 | 15 | inactive | IC50 at 72 h [19]: 17.6 µM; IC50 at 72 h [20]: 12.8 µM; IC50 at 72 h [21]: 12.8 µM; IC50 at 72 h [22]: 11.2 µM |
